Experimental data as given in PubChem BioAssay AID2465 (Broad Institute, 2010).
Out of some 24,000 compounds screened, fewer than 10 were called active. No stated cut-off is given here; in the data, active means caspase activation above about 5.9%; inconclusive means no clear call, values can overlap the other calls; inactive means below about 2.2%. The list is a sample of the results.

assay: A1 inhibitors via caspase activation, primary screen, cell-based, luminescence, HTS, two replicates (AID 2465); settings: MEF A1-2A-BIM cells, caspase-Glo luminescence, 3 h; hits give high values; percent of clofoctol response, DMSO zero; concentration not given here
How it was run: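 system = A1-2A-BIM-expressing MEF cells | quantity = 2500 MEF cells/well | dosing = 50 nL compound per well, pinned | schedule = overnight cell settling, then 3 h compound exposure, 37 °C | signal = luminescence from DEVD-luciferin Caspase-Glo reagent, 1:1 in 50 mM HEPES, 1 h RT | read-out = Caspase-3/7 activation, seen as rise in luminescence signal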

Caspase activation, inactive:
C[C@H]1CN([C@@H](C)CO)C(=O)Cc2cc(NS(=O)(=O)c3ccccc3)ccc2O[C@H]1CN(C)Cc1ccc(C(=O)Nc2ccccc2N)cc1 0.839%
COc1ccc(CN(C)C[C@H]2OCCCC[C@H](C)Oc3ccc(NC(=O)NC4CCCCC4)cc3C(=O)N([C@@H](C)CO)C[C@@H]2C)cc1 2.09%
CN(C)c1ccc(/C=N/NC(=O)c2cccc(C(=O)NO)c2)cc1 -7.51%
C[C@@H]1CN([C@@H](C)CO)C(=O)c2cc(NC(=O)Nc3ccc4c(c3)OCO4)ccc2O[C@@H](C)CCCCO[C@@H]1CN(C)S(=O)(=O)c1cccs1 0.598%
COc1ccc(CN(C)C[C@H]2OCCCC[C@H](C)Oc3ccc(NC(=O)c4ccccc4)cc3C(=O)N([C@@H](C)CO)C[C@@H]2C)cc1 2.67%
O=C(NO)c1cccc(C(=O)N/N=C/c2cc(Br)c(O)c(Br)c2)c1 0.169%
CC(C)NC(=O)N(C)C[C@H]1Oc2ccc(NC(=O)CCCCCC(=O)Nc3ccccc3N)cc2CC(=O)N([C@@H](C)CO)C[C@H]1C 0.899%
Cc1noc(C)c1S(=O)(=O)N(C)C[C@H]1OCc2cn(nn2)CCCC(=O)N([C@H](C)CO)C[C@H]1C -0.756%
C[C@H]1CCCCO[C@@H](CN(C)C(=O)Nc2ccccc2)[C@@H](C)CN([C@@H](C)CO)C(=O)c2cc(NC(=O)Nc3ccc(F)cc3)ccc2O1 -0.917%
Cc1ccc(S(=O)(=O)Nc2ccc3c(c2)C(=O)N([C@H](C)CO)C[C@H](C)[C@@H](CN(C)Cc2ccccc2)OCCCC[C@H](C)O3)cc1 -0.556%
C[C@H](CO)N1C[C@H](C)[C@@H](CN(C)Cc2ccc(C(=O)O)cc2)Oc2ccc(NS(=O)(=O)c3cn(C)cn3)cc2CC1=O -0.273%
C[C@@H]1CCCCO[C@@H](CN(C)C(=O)Nc2cccc3ccccc23)[C@H](C)CN([C@H](C)CO)C(=O)c2cc(NS(C)(=O)=O)ccc2O1 -0.00967%
Cc1noc(C)c1NC(=O)Nc1ccc2c(c1)C(=O)N([C@H](C)CO)C[C@@H](C)[C@@H](CN(C)Cc1ccncc1)OCCCC[C@H](C)O2 -0.749%
C[C@@H]1CN([C@@H](C)CO)C(=O)c2cc(NC(=O)Cc3ccccc3)ccc2O[C@@H]1CN(C)CC1CCCCC1 0.64%
Cc1noc(C)c1NC(=O)Nc1ccc2c(c1)C(=O)N([C@@H](C)CO)C[C@@H](C)[C@H](CN(C)C(=O)NC(C)C)O2 0.213%
C[C@@H]1CN([C@H](C)CO)C(=O)c2cc(NC(=O)CCCCCC(=O)Nc3ccccc3N)ccc2O[C@H]1CN(C)Cc1ccncc1 0.61%
C[C@@H]1CCCCO[C@H](CN(C)CC2CC2)[C@@H](C)CN([C@H](C)CO)C(=O)c2cc(NC(=O)Nc3ccc(F)cc3)ccc2O1 -0.194%
COc1ccc(S(=O)(=O)N(C)C[C@@H]2Oc3c(NC(=O)NC(C)C)cccc3C(=O)N([C@@H](C)CO)C[C@@H]2C)cc1 -0.3%
O=C(CCCCC(=O)N/N=C/c1ccc(-n2ccnc2)cc1)NO 1.09%
C[C@H](CO)N1C[C@H](C)[C@H](CN(C)C(=O)c2ccccc2)OCCCC[C@H](C)Oc2ccc(N(C)C)cc2C1=O -1.45%
CC(C)NC(=O)Nc1ccc2c(c1)C(=O)N([C@H](C)CO)C[C@H](C)[C@@H](CN(C)S(=O)(=O)c1ccc(F)cc1)OCCCC[C@H](C)O2 1.08%
COc1ccc(S(=O)(=O)N(C)C[C@@H]2OCCCC[C@@H](C)Oc3ccc(NC(=O)c4ccccc4)cc3C(=O)N([C@@H](C)CO)C[C@H]2C)cc1 1.47%
C[C@@H]1CCCCO[C@H](CN(C)C(=O)Nc2ccc(C(F)(F)F)cc2)[C@@H](C)CN([C@@H](C)CO)C(=O)c2cc(NS(=O)(=O)c3cccs3)ccc2O1 -0.547%
CCOc1cccc(/C=N/NC(=O)CCCCCC(=O)Nc2ccccc2O)c1OCC -0.952%
C[C@@H]1CN([C@@H](C)CO)C(=O)c2cc(NC(=O)Nc3ccc(C(F)(F)F)cc3)ccc2O[C@@H](C)CCCCO[C@H]1CN(C)C(=O)CCCN(C)C 0.263%
Cc1noc(C)c1NC(=O)N(C)C[C@@H]1Oc2ccc(NS(=O)(=O)c3ccc(F)cc3)cc2CC(=O)N([C@@H](C)CO)C[C@H]1C -0.135%
COc1ccc(S(=O)(=O)Nc2ccc3c(c2)CC(=O)N([C@H](C)CO)C[C@H](C)[C@@H](CN(C)C(=O)NC(C)C)O3)cc1 0.0847%
C[C@H](CO)N1C[C@H](C)[C@@H](CN(C)S(C)(=O)=O)OCCCC[C@H](C)Oc2ccc(NC(=O)Nc3ccc(C(F)(F)F)cc3)cc2C1=O -0.463%
C[C@H]1CCCCO[C@H](CN(C)S(C)(=O)=O)[C@@H](C)CN([C@@H](C)CO)C(=O)c2cc(NC(=O)C3CCCCC3)ccc2O1 -0.127%
C[C@@H]1CN([C@@H](C)CO)C(=O)c2cc(NC(=O)NC3CCCCC3)ccc2O[C@@H](C)CCCCO[C@H]1CN(C)Cc1ccccc1 1.95%
C[C@@H]1CCCCO[C@@H](CN(C)C(=O)Nc2cccc3ccccc23)[C@H](C)CN([C@H](C)CO)C(=O)c2cc(NC(=O)NC3CCCCC3)ccc2O1 -0.528%
COc1ccc(NC(=O)N(C)C[C@H]2OCCCC[C@H](C)Oc3ccc(NC(=O)c4ccncc4)cc3C(=O)N([C@H](C)CO)C[C@@H]2C)cc1 -1.84%
COc1ccc(S(=O)(=O)Nc2cccc3c2O[C@@H](CN(C)C(=O)NC(C)C)[C@H](C)CN([C@@H](C)CO)C3=O)cc1 0.104%
COc1ccc(CN(C)C[C@H]2Oc3ccc(NS(=O)(=O)c4c(C)noc4C)cc3CC(=O)N([C@H](C)CO)C[C@H]2C)cc1 -1.02%
C[C@H]1CCCCO[C@H](CN(C)C(=O)Nc2ccccc2)[C@@H](C)CN([C@@H](C)CO)C(=O)c2cc(NC(=O)c3ccncc3)ccc2O1 0.525%
Cc1ccc(S(=O)(=O)Nc2ccc3c(c2)C(=O)N([C@@H](C)CO)C[C@H](C)[C@@H](CN(C)C(=O)Cc2ccccc2)OCCCC[C@H](C)O3)cc1 -0.949%
C[C@@H]1CN([C@H](C)CO)C(=O)c2cccc(NC(=O)Nc3ccccc3)c2O[C@H]1CN(C)S(C)(=O)=O -0.29%
Cc1ccccc1CN(C)C[C@H]1OCc2cn(nn2)CCCC(=O)N([C@@H](C)CO)C[C@H]1C -0.00464%
C[C@H](CO)N1C[C@H](C)[C@@H](CN(C)S(=O)(=O)c2cccs2)OCCCC[C@H](C)Oc2ccc(NS(=O)(=O)c3ccccc3)cc2C1=O 0.384%
C[C@@H]1CCCCO[C@H](CN(C)Cc2ccccc2)[C@H](C)CN([C@@H](C)CO)C(=O)c2cc(NC(=O)Nc3cccc4ccccc34)ccc2O1 -0.203%
O=C(CCCCCC(=O)Nc1ccccc1O)N/N=C/c1ccc(Br)o1 0.454%
C[C@H](CO)N1C[C@H](C)[C@H](CN(C)Cc2ccc(C(=O)O)cc2)OCc2cn(nn2)CCCC1=O 0.235%
C[C@@H]1CN([C@@H](C)CO)C(=O)c2cc(NC(=O)Nc3ccccc3)ccc2O[C@@H]1CN(C)Cc1ccccc1 -0.201%
CC(C)NC(=O)N(C)C[C@H]1OCCCC[C@H](C)Oc2ccc(NS(=O)(=O)c3cccs3)cc2C(=O)N([C@H](C)CO)C[C@@H]1C 1.03%
COc1ccc(NC(=O)N(C)C[C@@H]2Oc3ccc(NS(=O)(=O)c4ccc(OC)cc4)cc3CC(=O)N([C@H](C)CO)C[C@H]2C)cc1 0.4%
COc1ccc(S(=O)(=O)Nc2cccc3c2O[C@@H](CN(C)C(=O)Nc2cccc4ccccc24)[C@H](C)CN([C@@H](C)CO)C3=O)cc1 -1.43%
C[C@H](O)[C@H](O)[C@@H](O)[C@@H](O)/C=N/NC(=O)CCCCCC(=O)Nc1ccccc1O 0.323%
C[C@@H]1CN([C@@H](C)CO)C(=O)c2cc(NC(=O)Cc3ccccc3)ccc2O[C@@H](C)CCCCO[C@H]1CN(C)C(=O)Cc1ccccc1 1.05%
Cc1noc(C)c1S(=O)(=O)N(C)C[C@@H]1OCCCC[C@H](C)Oc2ccc(NC(=O)Nc3ccc4c(c3)OCO4)cc2C(=O)N([C@H](C)CO)C[C@@H]1C -0.0337%
O=C(CCCCCCC(=O)Nc1ccccc1O)N/N=C/c1ccc(Oc2ccccc2)cc1 0.474%
O=C(NO)c1ccc(C(=O)N/N=C/c2ccc(Br)cc2)cc1 -0.637%
CC(C)NC(=O)Nc1ccc2c(c1)C(=O)N([C@@H](C)CO)C[C@H](C)[C@H](CN(C)C(=O)NC1CCCCC1)OCCCC[C@@H](C)O2 0.925%
C[C@@H]1CN([C@H](C)CO)C(=O)c2cc(NC(=O)c3ccncc3)ccc2O[C@@H](C)CCCCO[C@@H]1CN(C)CC1CC1 -1.05%
C[C@H]1CCCCO[C@H](CN(C)CC2CC2)[C@@H](C)CN([C@@H](C)CO)C(=O)c2cc(NC(=O)CCC(F)(F)F)ccc2O1 -0.204%
C[C@@H]1CCCCO[C@@H](CN(C)S(=O)(=O)c2cccs2)[C@@H](C)CN([C@@H](C)CO)C(=O)c2cc(NS(=O)(=O)c3ccc(F)cc3)ccc2O1 0.628%
